Results taken from ChEMBL document CHEMBL1140914, “Synthesis and in vitro and in vivo evaluation of 18F-labeled positron emission tomography (PET) ligands for imaging the vesicular acetylcholine transporter” (J Med Chem, 2009).

Legend:
Blood [1] = assay: Drug uptake in Sprague-Dawley rat blood at 25 to 35 uCi, iv after 2 hrs postinjection by […]; format: ADME, organism-based; settings: in vivo
Outline: (§1)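 Mature male Sprague-Dawley rats (250–400 g) under 2–3% isoflurane got 25–35 μCi tracer in 100–150 μL saline via tail vein. Groups of at least 4 were euthanized at 5 min, 30 min, 1 h or 2 h. Brain was dissected into regions, and tissues were weighed and gamma counted against an injectate standard. Values are %ID/g, mean ± SD.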

Lung [2] = assay: Drug uptake in Sprague-Dawley rat lung at 25 to 35 uCi, iv after 5 mins postinjection by […]; format: ADME, organism-based; settings: in vivo; outline: as §1
Lung [3] = assay: Drug uptake in Sprague-Dawley rat lung at 25 to 35 uCi, iv after 30 mins postinjection by […]; format: ADME, organism-based; settings: in vivo, 0.5 h; outline: as §1
Lung [4] = assay: Drug uptake in Sprague-Dawley rat lung at 25 to 35 uCi, iv after 1 hr postinjection by […]; format: ADME, organism-based; settings: in vivo; outline: as §1
Lung [5] = assay: Drug uptake in Sprague-Dawley rat lung at 25 to 35 uCi, iv after 2 hrs postinjection by […]; format: ADME, organism-based; settings: in vivo; outline: as §1
Heart [6] = assay: Drug uptake in Sprague-Dawley rat heart at 25 to 35 uCi, iv after 5 mins postinjection by […]; format: ADME, organism-based; settings: in vivo; outline: as §1
Heart [7] = assay: Drug uptake in Sprague-Dawley rat heart at 25 to 35 uCi, iv after 30 mins postinjection by […]; format: ADME, organism-based; settings: in vivo, 0.5 h; outline: as §1
Heart [8] = assay: Drug uptake in Sprague-Dawley rat heart at 25 to 35 uCi, iv after 1 hr postinjection by […]; format: ADME, organism-based; settings: in vivo; outline: as §1
Heart [9] = assay: Drug uptake in Sprague-Dawley rat heart at 25 to 35 uCi, iv after 2 hrs postinjection by […]; format: ADME, organism-based; settings: in vivo; outline: as §1
Muscle tissue [10] = assay: Drug uptake in Sprague-Dawley rat muscle at 25 to 35 uCi, iv after 5 mins postinjection by […]; format: ADME, organism-based; settings: in vivo; outline: as §1
Muscle tissue [11] = assay: Drug uptake in Sprague-Dawley rat muscle at 25 to 35 uCi, iv after 30 mins postinjection by […]; format: ADME, organism-based; settings: in vivo, 0.5 h; outline: as §1
Muscle tissue [12] = assay: Drug uptake in Sprague-Dawley rat muscle at 25 to 35 uCi, iv after 1 hr postinjection by […]; format: ADME, organism-based; settings: in vivo; outline: as §1
Muscle tissue [13] = assay: Drug uptake in Sprague-Dawley rat muscle at 25 to 35 uCi, iv after 2 hrs postinjection by […]; format: ADME, organism-based; settings: in vivo; outline: as §1
[14] = Drug uptake in Sprague-Dawley rat fat at 25 to 35 uCi, iv after 5 mins postinjection by […]; format: ADME, organism-based, Adipose tissue; settings: in vivo; outline: as §1
[15] = Drug uptake in Sprague-Dawley rat fat at 25 to 35 uCi, iv after 30 mins postinjection by […]; format: ADME, organism-based, Adipose tissue; settings: in vivo, 0.5 h; outline: as §1
[16] = Drug uptake in Sprague-Dawley rat fat at 25 to 35 uCi, iv after 1 hr postinjection by […]; format: ADME, organism-based, Adipose tissue; settings: in vivo; outline: as §1
[17] = Drug uptake in Sprague-Dawley rat fat at 25 to 35 uCi, iv after 2 hrs postinjection by […]; format: ADME, organism-based, Adipose tissue; settings: in vivo; outline: as §1
Liver [18] = assay: Drug uptake in Sprague-Dawley rat liver at 25 to 35 uCi, iv after 5 mins postinjection by […]; format: ADME, organism-based; settings: in vivo; outline: as §1
Liver [19] = assay: Drug uptake in Sprague-Dawley rat liver at 25 to 35 uCi, iv after 30 mins postinjection by […]; format: ADME, organism-based; settings: in vivo, 0.5 h; outline: as §1
Liver [20] = assay: Drug uptake in Sprague-Dawley rat liver at 25 to 35 uCi, iv after 1 hr postinjection by […]; format: ADME, organism-based; settings: in vivo; outline: as §1
Liver [21] = assay: Drug uptake in Sprague-Dawley rat liver at 25 to 35 uCi, iv after 2 hrs postinjection by […]; format: ADME, organism-based; settings: in vivo; outline: as §1
Kidney [22] = assay: Drug uptake in Sprague-Dawley rat kidney at 25 to 35 uCi, iv after 5 mins postinjection by […]; format: ADME, organism-based; settings: in vivo; outline: as §1
Kidney [23] = assay: Drug uptake in Sprague-Dawley rat kidney at 25 to 35 uCi, iv after 30 mins postinjection by […]; format: ADME, organism-based; settings: in vivo, 0.5 h; outline: as §1
Kidney [24] = assay: Drug uptake in Sprague-Dawley rat kidney at 25 to 35 uCi, iv after 1 hr postinjection by […]; format: ADME, organism-based; settings: in vivo; outline: as §1
Kidney [25] = assay: Drug uptake in Sprague-Dawley rat kidney at 25 to 35 uCi, iv after 2 hrs postinjection by […]; format: ADME, organism-based; settings: in vivo; outline: as §1
Bone [26] = assay: Drug uptake in Sprague-Dawley rat bone at 25 to 35 uCi, iv after 5 mins postinjection by […]; format: ADME, organism-based, Bone element; settings: in vivo; outline: as §1
Bone [27] = assay: Drug uptake in Sprague-Dawley rat bone at 25 to 35 uCi, iv after 30 mins postinjection by […]; format: ADME, organism-based, Bone element; settings: in vivo, 0.5 h; outline: as §1
Bone [28] = assay: Drug uptake in Sprague-Dawley rat bone at 25 to 35 uCi, iv after 1 hr postinjection by […]; format: ADME, organism-based, Bone element; settings: in vivo; outline: as §1
Bone [29] = assay: Drug uptake in Sprague-Dawley rat bone at 25 to 35 uCi, iv after 2 hrs postinjection by […]; format: ADME, organism-based, Bone element; settings: in vivo; outline: as §1
Brain [30] = assay: Drug uptake in Sprague-Dawley rat brain at 25 to 35 uCi, iv after 5 mins postinjection by […]; format: ADME, organism-based; settings: in vivo; outline: as §1
Brain [31] = assay: Drug uptake in Sprague-Dawley rat brain at 25 to 35 uCi, iv after 30 mins postinjection by […]; format: ADME, organism-based; settings: in vivo, 0.5 h; outline: as §1
Brain [32] = assay: Drug uptake in Sprague-Dawley rat brain at 25 to 35 uCi, iv after 1 hr postinjection by […]; format: ADME, organism-based; settings: in vivo; outline: as §1
Brain [33] = assay: Drug uptake in Sprague-Dawley rat brain at 25 to 35 uCi, iv after 2 hrs postinjection by […]; format: ADME, organism-based; settings: in vivo; outline: as §1
Striatum = assay: Drug uptake in Sprague-Dawley rat brain striatum at 25 to 35 uCi, iv after 5 mins postinjection by […]; format: ADME, organism-based; settings: in vivo; outline: as §1
Cortex = assay: Drug uptake in Sprague-Dawley rat brain cortex at 25 to 35 uCi, iv after 5 mins postinjection by […]; format: ADME, organism-based; settings: in vivo; outline: as §1
Hippocampus = assay: Drug uptake in Sprague-Dawley rat brain hippocampus at 25 to 35 uCi, iv after 5 mins postinjection by […]; format: ADME, organism-based; settings: in vivo; outline: as §1
Cerebellum = assay: Drug uptake in Sprague-Dawley rat brain cerebellum at 25 to 35 uCi, iv after 5 mins postinjection by […]; format: ADME, organism-based; settings: in vivo; outline: as §1
Blood [34] = assay: Drug uptake in Sprague-Dawley rat blood at 25 to 35 uCi, iv after 5 mins postinjection by […]; format: ADME, organism-based; settings: in vivo; outline: as §1
Blood [35] = assay: Drug uptake in Sprague-Dawley rat blood at 25 to 35 uCi, iv after 30 mins postinjection by […]; format: ADME, organism-based; settings: in vivo, 0.5 h; outline: as §1
Blood [36] = assay: Drug uptake in Sprague-Dawley rat blood at 25 to 35 uCi, iv after 1 hr postinjection by […]; format: ADME, organism-based; settings: in vivo; outline: as §1

O=C(c1ccc([18F])cc1)C1CCN([C@@H]2Cc3ccccc3C[C@H]2O)CC1 (stereo in doubt; (-))
Drug uptake (Blood [1]): 0.02 % ID/g | Drug uptake (Lung [2]): 1.577 % ID/g | Drug uptake (Lung [3]): 0.481 % ID/g | Drug uptake (Lung [4]): 0.327 % ID/g | Drug uptake (Lung [5]): 0.199 % ID/g | Drug uptake (Heart [6]): 0.321 % ID/g | Drug uptake (Heart [7]): 0.109 % ID/g | Drug uptake (Heart [8]): 0.066 % ID/g | Drug uptake (Heart [9]): 0.047 % ID/g | Drug uptake (Muscle tissue [10]): 0.091 % ID/g | Drug uptake (Muscle tissue [11]): 0.08 % ID/g | Drug uptake (Muscle tissue [12]): 0.056 % ID/g | Drug uptake (Muscle tissue [13]): 0.035 % ID/g | Drug uptake [14]: 0.132 % ID/g | Drug uptake [15]: 0.207 % ID/g | Drug uptake [16]: 0.241 % ID/g | Drug uptake [17]: 0.249 % ID/g | Drug uptake (Liver [18]): 1.506 % ID/g | Drug uptake (Liver [19]): 1.769 % ID/g | Drug uptake (Liver [20]): 2.214 % ID/g | Drug uptake (Liver [21]): 1.791 % ID/g | Drug uptake (Kidney [22]): 2.018 % ID/g | Drug uptake (Kidney [23]): 1.896 % ID/g | Drug uptake (Kidney [24]): 1.298 % ID/g | Drug uptake (Kidney [25]): 1.339 % ID/g | Drug uptake (Bone [26]): 0.334 % ID/g | Drug uptake (Bone [27]): 0.157 % ID/g | Drug uptake (Bone [28]): 0.148 % ID/g | Drug uptake (Bone [29]): 0.138 % ID/g | Drug uptake (Brain [30]): 0.823 % ID/g | Drug uptake (Brain [31]): 0.226 % ID/g | Drug uptake (Brain [32]): 0.124 % ID/g | Drug uptake (Brain [33]): 0.095 % ID/g | Drug uptake (Striatum): 0.911 % ID/g | Drug uptake (Cortex): 0.911 % ID/g | Drug uptake (Hippocampus): 0.837 % ID/g | Drug uptake (Cerebellum): 0.743 % ID/g | Drug uptake (Blood [34]): 0.073 % ID/g | Drug uptake (Blood [35]): 0.037 % ID/g | Drug uptake (Blood [36]): 0.029 % ID/g
